What is called IC50 is the concentration at which inhibition is half-maximal. By MIC is commonly meant the smallest concentration in the dilution series that meets the test's criterion for growth inhibition.

The values that follow come from ChEMBL document CHEMBL3407374, “Synthesis of structural analogues of hexadecylphosphocholine and their antineoplastic, antimicrobial and amoebicidal activity” (Eur J Med Chem, 2015).

One data set relates to MCF7. Description: Cytotoxicity against human MCF7 cells after 24 hrs by MTT method. The data set is classed as functional, cell-based. The settings on record: MCF7, 24 h. In outline:
(§1)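 MCF-7 grown in MEM with NEA, FCS, glutamine; A2780 in RPMI-1640 with FCS, glutamine; 37 °C, 5% CO₂, trypsin-EDTA passaging. Seeded 20 000 cells/well, treated after about 20 h; 24-h exposure. MTT read-out, formazan dissolved in DMSO, read at 492/520 nm. IC50 from log inhibitor versus normalized response sigmoidal fit.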
For orientation: Tetrazolium dyes change colour on reduction, which living cells bring about.

The test system of a further data set is A2780. Description: Cytotoxicity against human A2780 cells after 24 hrs by MTT method. The data set is classed as functional, cell-based. The settings on record: A2780, 24 h. Put shortly: as §1
For another data set, the system named is HuT78. Description: Cytotoxicity against human HUT78 cells after 24 hrs by MTS method. To be noted: HuT78, 24 h. The format is functional, cell-based. Put shortly: (§2)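 THP-1 and HUT-78 grown in suspension in RPMI-1640 with FCS, glutamine, penicillin-streptomycin, NEA, 2-sulfanylethanol, sodium pyruvate; 37 °C, 5% CO₂; passaged by centrifugation. 24-h exposure; MTS read-out (water-soluble formazan) at 492/520 nm. IC50 from log inhibitor versus normalized response sigmoidal fit.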

In a further data set the test system is THP-1. Description: Cytotoxicity against human THP1 cells after 24 hrs by MTS method. The settings on record: THP-1, 24 h. The format is functional, cell-based. Put shortly: as §2
The nature of data set [1]: Cytotoxicity against human lymphocytes assessed as growth inhibition at 500 uM after 24 hrs by MTS method. The format is cell-based, Lymphocyte. The settings on record: for inhibition at 24 h, 500 µM: human lymphocytes, read-out: GI; for growth inhibition (GI): lymphocyte, 24 h, 500 µM.
For the next data set, the system named is Acanthamoeba lugdunensis. Description: Antiprotozoal activity against Acanthamoeba lugdunensis trophozoites assessed as viability after 1 to 48 hrs by trypan blue exclusion assay. The format is functional. Put shortly: (§3)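 Trophozoites axenized from 2-day monoxenic agar cultures via BCS then PYG media with antibiotics, then cultured antibiotic-free in PYG. 2 × 10⁵ cells/ml suspension mixed 1:1 with medium holding compound; final […]. Survivors counted by haemocytometer with trypan blue at 1, 24, 48 h; eradication confirmed by 14-day PYG regrowth; MTC = lowest concentration giving 100% eradication.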

Data set [2] relates to Acanthamoeba quina. Description: Antiprotozoal activity against Acanthamoeba quina trophozoites assessed as viability after 1 to 48 hrs by trypan blue exclusion assay. The format is functional. Put shortly: as §3
In the next data set the test system is Staphylococcus aureus. Description: Antimicrobial activity against Staphylococcus aureus ATCC 29/58 assessed as prevention of colony formation after 24 hrs by spectrophotometry. The settings on record: ATCC 29/58, 24 h. The format is functional. Put shortly: (§4)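 Bacteria grown 24 h on blood agar, Candida on Sabouraud agar; suspensions in physiological solution (pH 7.2), 5 × 10⁷ CFU/ml bacteria, 5 × 10⁵ CFU/ml Candida. […] suspension added to aqueous compound solution plus double-strength peptone broth (bacteria) or Sabouraud medium (Candida). Incubated 24 h at 37 °C in 96-well plates, then subcultured on agar 24 h at 37 °C.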

The subject of the next data set is Escherichia coli. Description: Antimicrobial activity against Escherichia coli ATCC 377/79 assessed as prevention of colony formation after 24 hrs by spectrophotometry. The format is functional. To be noted: ATCC 377/79, 24 h. In outline: as §4
A further data set concerns Candida albicans. Description: Antimicrobial activity against Candida albicans ATCC 8186 assessed as prevention of colony formation after 24 hrs by spectrophotometry. The format is functional. The settings on record: ATCC 8186, 24 h. In outline: as §4
Data set [3] is described as follows: Solubility of the compound in water. The data set is classed as physicochemical. To be noted: buffer.
Data set [4] relates to Acanthamoeba quina. Description: Ratio of miltefosine MTC to compound MTC for Acanthamoeba quina trophozoites assessed as viability after 1 to 48 hrs by trypan blue exclusion assay. The format is functional.
The nature of data set [5]: Critical micelle concentration of the compound. The data set is classed as ADME.

SMILES strings stand for the structures. Values after ≈ are worked out from the molar mass of the structure shown. Bounds are passed on as bounds.

In the case of `CCCCCCCCCCCCCCC[N+](C)(C)CCOP(=O)([O-])OCC`, the IC50 was 14.4 µM in the data set with MCF7, 7.44 µM in the data set on A2780, 35.2 µM with HuT78 and 30.5 µM in the data set with THP-1. Moreover, in [1], the inhibition at 24 h, 500 µM came out at 10%. Also, the MTC with Acanthamoeba lugdunensis and in the data set with Acanthamoeba quina [2] was 62.5 µM in each case. The MIC in the data set with Staphylococcus aureus is more than 1000 µM; in the data set with Escherichia coli it was more than 1000 µM; with Candida albicans, 21.1 µM (≈ 8.62 µg/mL). Besides, the solubility entry in [3] is listed as “soluble”. Also, the Ratio in the data set on Acanthamoeba quina [4] is 2.

Take `CCCCCCCCCCCCCC[N+](C)(C)CCOP(=O)([O-])OCCC`: the IC50 in the data set with MCF7 worked out at 20.9 µM; in the data set on A2780 it was 9.26 µM; in the data set with HuT78, 29.1 µM; with THP-1, 29.4 µM. Besides, the inhibition at 24 h, 500 µM in data set [1] amounted to 12%. Moreover, the MTC with Acanthamoeba lugdunensis and in the data set with Acanthamoeba quina [2] was 125 µM throughout. For the same molecule, the MIC is more than 1000 µM in the data set on Staphylococcus aureus, more than 1000 µM with Escherichia coli and 86.3 µM (≈ 35.2 µg/mL) in the data set with Candida albicans. Moreover, the solubility entry in data set [3] is recorded as “soluble”.

Regarding `CCCCCCCCCCCC[N+](C)(C)CCOP(=O)([O-])OCCCCC`, the IC50 with MCF7 amounted to 25.8 µM; with A2780, 18.3 µM; in the data set on HuT78 it was 68 µM; with THP-1, 71.2 µM. Also, the MTC in the data set on Acanthamoeba lugdunensis and in the data set with Acanthamoeba quina [2] was 125 µM in each case. The MIC in the data set with Staphylococcus aureus was more than 1000 µM; in the data set with Escherichia coli it was more than 1000 µM; with Candida albicans it was 352 µM (≈ 144 µg/mL). Moreover, the solubility result in data set [3] is recorded as “soluble”.

As for `CCCCCCCCCCC[N+](C)(C)CCOP(=O)([O-])OCCCCCC`, the IC50 in the data set with MCF7 was 64.5 µM; in the data set with A2780, 25.7 µM; in the data set with HuT78, 96 µM; in the data set on THP-1, 31.2 µM. Moreover, the results for the MTC in the data set with Acanthamoeba lugdunensis and in the data set with Acanthamoeba quina [2] were 62.5 µM and 125 µM, respectively. The MIC in the data set on Staphylococcus aureus is more than 1000 µM; in the data set on Escherichia coli, more than 1000 µM; in the data set on Candida albicans, 360 µM (≈ 147 µg/mL). In addition, in data set [3], the solubility result is listed as “soluble”.

With `CCCCCCCCCC[N+](C)(C)CCOP(=O)([O-])OCCCCCCC`, the IC50 with MCF7 came to 26.2 µM; in the data set with A2780, 4.7 µM; with HuT78, 437 µM; in the data set on THP-1 it was 647 µM. The “growth inhibition (GI)” value in data set [1] was “Non-toxic”. In addition, the MTC in the data set on Acanthamoeba lugdunensis and in the data set with Acanthamoeba quina [2] was 125 µM each time. For the same molecule, the MIC with Staphylococcus aureus is more than 1000 µM; in the data set with Escherichia coli it was more than 1000 µM; in the data set with Candida albicans it was 352 µM (≈ 144 µg/mL). The solubility result in data set [3] was “soluble”.

With `CCCCCCCCC[N+](C)(C)CCOP(=O)([O-])OCCCCCCCC`, the IC50 amounted to 19.2 µM with MCF7, 4.32 µM with A2780, 280 µM in the data set with HuT78 and 544 µM in the data set with THP-1. For the same molecule, the “growth inhibition (GI)” value in data set [1] is reported as “Non-toxic”. The MTC in the data set with Acanthamoeba lugdunensis and with Acanthamoeba quina [2] was 125 µM each time. The MIC was more than 1000 µM in the data set on Staphylococcus aureus, more than 1000 µM in the data set with Escherichia coli and 367 µM (≈ 150 µg/mL) with Candida albicans. The solubility result in data set [3] is given as “soluble”.

For `CCCCCCCCCOP(=O)([O-])OCC[N+](C)(C)CCCCCCCC`, the IC50 in the data set with MCF7 was found to be 34 µM; in the data set on A2780, 7.31 µM; with HuT78, 146 µM; in the data set on THP-1 it was 170 µM. Further, the “growth inhibition (GI)” value in [1] is recorded as “Non-toxic”. In addition, the MTC in the data set on Acanthamoeba lugdunensis and with Acanthamoeba quina [2] was 250 µM in each case. The results for the MIC in the data set with Staphylococcus aureus, with Escherichia coli and in the data set with Candida albicans were more than 1000 µM, more than 1000 µM and 734 µM (≈ 299 µg/mL), respectively. The solubility result in [3] is recorded as “soluble”.

On to `CCCCCCCCCCOP(=O)([O-])OCC[N+](C)(C)CCCCCCC`, for which the IC50 in the data set on MCF7 was determined as 62.2 µM; in the data set on A2780, 35.1 µM; in the data set on HuT78, 52.9 µM; in the data set on THP-1 it was 101 µM. Besides, the MTC in the data set on Acanthamoeba lugdunensis and in the data set on Acanthamoeba quina [2] was 250 µM throughout. Moreover, the MIC with Staphylococcus aureus is more than 1000 µM; in the data set with Escherichia coli it was more than 1000 µM; in the data set with Candida albicans, 180 µM (≈ 73.3 µg/mL). Also, the solubility entry in [3] is “soluble”.

Turning to `CCCCCCCCCCCOP(=O)([O-])OCC[N+](C)(C)CCCCCC`, the IC50 in the data set with MCF7 turned out to be 111 µM; in the data set with A2780, 19.2 µM; in the data set with HuT78, 82.6 µM; in the data set with THP-1 it was 92 µM. In addition, the MTC in the data set on Acanthamoeba lugdunensis was found to be 125 µM; in the data set with Acanthamoeba quina [2] it was 250 µM. Besides, the minimum inhibitory concentration (MIC) in the data set on Staphylococcus aureus was more than 1000 µM; in the data set with Escherichia coli, more than 1000 µM; in the data set with Candida albicans it was 188 µM (≈ 76.4 µg/mL). For the same molecule, the solubility entry in [3] was “soluble”.

For `CCCCCCCCCCCCOP(=O)([O-])OCC[N+](C)(C)CCCCC`, the IC50 in the data set with MCF7 turned out to be 66.1 µM; in the data set on A2780, 24.8 µM; in the data set on HuT78, 55.2 µM; in the data set with THP-1 it was 93.2 µM. Besides, the MTC with Acanthamoeba lugdunensis and in the data set with Acanthamoeba quina [2] was 125 µM in each case. In addition, the figures for the MIC with Staphylococcus aureus, in the data set on Escherichia coli and in the data set with Candida albicans were more than 1000 µM, more than 1000 µM and 184 µM (≈ 74.8 µg/mL), respectively. In addition, the solubility entry in [3] is reported as “soluble”.

In the case of `CCCCCCCCCCCCCCOP(=O)([O-])OCC[N+](C)(C)CCC`, the IC50 came to 50.6 µM with MCF7, 28.6 µM in the data set on A2780, 51.4 µM in the data set on HuT78 and 127 µM in the data set with THP-1. The MTC in the data set with Acanthamoeba lugdunensis and in the data set with Acanthamoeba quina [2] was 125 µM in each case. For the same molecule, the MIC in the data set on Staphylococcus aureus was more than 1000 µM; in the data set with Escherichia coli, more than 1000 µM; in the data set with Candida albicans, 11.7 µM (≈ 4.77 µg/mL). For the same molecule, in data set [3], the solubility entry is recorded as “soluble”.

`CCCCCCCCCCCCCCCOP(=O)([O-])OCC[N+](C)(C)CC`: the IC50 was 43.3 µM with MCF7, 10.1 µM with A2780, 62.7 µM with HuT78 and 96.8 µM in the data set on THP-1. The MTC in the data set on Acanthamoeba lugdunensis and in the data set with Acanthamoeba quina [2] was 125 µM each time. Besides, the MIC is more than 1000 µM with Staphylococcus aureus, more than 1000 µM in the data set with Escherichia coli and 2.93 µM (≈ 1.19 µg/mL) with Candida albicans. Moreover, the solubility result in data set [3] is “soluble”.

For `CCCCCCCCOP(=O)([O-])OCC[N+](C)(C)CCCCCCCC`, the CMC in data set [5] was found to be 1 mmol/dm3.

Consider `CCCCCCCCCCCCCCCCOP(=O)([O-])OCC[N+](C)(C)C` [MILTEFOSINE], for which the IC50 came out at 35.7 µM in the data set on MCF7, 8.87 µM in the data set with A2780, 67.2 µM with HuT78 and 81.3 µM with THP-1. The MTC came out at 250 µM in the data set on Acanthamoeba lugdunensis and 125 µM in the data set with Acanthamoeba quina [2]. Besides, the MIC is 11.5 µM (≈ 4.69 µg/mL) with Staphylococcus aureus, more than 1000 µM in the data set with Escherichia coli and 2.87 µM (≈ 1.17 µg/mL) with Candida albicans. In [5], the CMC is recorded as 1.25 umol/dm3.
